# Laboratory results reported in ChEMBL document CHEMBL2331117 (J Med Chem, 2013).
# Columns and labels:
# [1] = Plasma concentration in athymic mouse plasma xenografted with human PC3 cells at 100 mg/kg, po after 4 hrs; type: ADME, organism-based, PC-3; design: dose 100 mg/kg, route oral
# [2] = Kinetic solubility of the compound; type: physicochemical; conditions: read-out: Kinetic_solubility
# Mus musculus [3] = test: In vivo inhibition of mTORC2-mediated phosphorylation of AKT at serine 473 in human PC3 cells xenografted into athymic nude mouse at 100 mg/kg, po after 4 hrs by Western blotting analysis relative to control; type: functional; conditions: PC-3, 4 h
# In short: (§1)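 PC-3 cells grown in DMEM with 20% FBS were implanted subcutaneously at 3 × 10^6 cells in ice-cold HBSS into the hindflank of 5−8 week old male nude mice. At tumor size 200−500 mg, mice received a single oral dose of 100 mg/kg. Plasma and tumors were collected at 1, 4, 8, 16, 24 and 32 h. Tumor lysates from each group (n = 5) were pooled. Phospho-proteins were quantified by Western blot and normalized to α-tubulin.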
# [4] = AUC (0 to infinity) in Beagle dog at 3 mg/kg, iv; type: ADME, organism-based, Canis lupus familiaris; design: time infinity, dose 3 mg/kg, route intravenous; conditions: plasma
# In short: (§2)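 Single-dose PK: female athymic nude mice (10 mg/kg), female CD rats and male beagle dogs (3 mg/kg), male cynomolgus monkeys (3 mg/kg), given iv and by oral gavage. Solution in EPW (5% ethanol/45% PEG400/water), with 1:2 HCl (m/m) for mouse, rat and dog and 1:1.5 HCl (m/m) for monkey. Plasma levels followed over 24 h.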
# Mus musculus [5] = test: In vivo inhibition of mTORC2-mediated phosphorylation of AKT at serine 473 in human PC3 cells xenografted into athymic nude mouse at 100 mg/kg, po after 8 hrs by Western blotting analysis relative to control; type: functional; conditions: PC-3, 8 h; in short: as §1
# Mus musculus [6] = test: In vivo inhibition of mTORC1-mediated phosphorylation of p70S6K at […] in human PC3 cells xenografted into athymic nude mouse at 100 mg/kg, po after 32 hrs by Western blotting analysis relative to control; type: functional; conditions: PC-3, 32 h; in short: as §1
# Mus musculus [7] = test: In vivo inhibition of mTORC2-mediated phosphorylation of AKT at […] in human PC3 cells xenografted into athymic nude mouse at 100 mg/kg, po after 1 hr by Western blotting analysis relative to control; type: functional; conditions: PC-3, 1 h
# In short: (§3)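 Human PC-3 cells were implanted subcutaneously into the hindflank of male nude mice aged 5−8 weeks, at 3 × 10^6 cells (passages 10−14, >95% viability) in ice-cold HBSS. At a tumor size of 200−500 mg, mice got one oral 100 mg/kg dose. Tumors were taken at 1, 4, 8, 16, 24 and 32 h. Lysates (n = 5 per group) were pooled, and phospho-AKT (T308) was read by Western blot, normalized to α-tubulin.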
# Mus musculus [8] = test: In vivo inhibition of mTORC1-mediated phosphorylation of p70S6K at […] in human MCF7 cells xenografted into athymic nude mouse at 100 mg/kg, po after 1 hr by Western blotting analysis relative to control; type: functional; conditions: MCF7, 1 h
# In short: (§4)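 MCF-7 cells (DMEM, 10% FBS) were implanted subcutaneously at 5 × 10^6 cells in 50% cold HBSS/50% growth-factor-reduced matrigel into the hindflank of 5−8 week old female nude mice. At tumor size 40−150 mg, mice received a single oral dose of 100 mg/kg. Tumor lysates were pooled per group. Phospho-AKT (S473, T308), p70S6K (T389), S6 (S240/244) and 4E-BP1 (T37/46) were measured by Western blot normalized to α-tubulin.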
# [9] = AUC (0 to infinity) in CD rat at 3 mg/kg, po; type: ADME, organism-based; design: time infinity, dose 3 mg/kg, route oral; conditions: plasma; in short: as §2
# [10] = Cmax in athymic nude mouse at 10 mg/kg, iv; type: ADME, organism-based; design: dose 10 mg/kg, route intravenous; conditions: in vivo; in short: as §2
# [11] = Drug uptake in tumor of athymic mouse xenografted with human MCF7 cells at 100 mg/kg, po after 1 hr; type: ADME, organism-based, Neoplasm; design: dose 100 mg/kg, route oral; conditions: read-out: Drug uptake
# [12] = Metabolic stability in mouse liver microsomes after 30 mins; type: ADME, Microsome; conditions: read-out: Stability
# Mus musculus [13] = test: In vivo inhibition of mTORC1-mediated phosphorylation of p70S6K at […] in human MCF7 cells xenografted into athymic nude mouse at 100 mg/kg, po after 24 hrs by Western blotting analysis relative to control; type: functional; conditions: MCF7, 24 h; in short: as §4
# MCF7 [14] = test: Antitumor activity against human MCF7 cells xenografted in athymic nude mouse at 50 mg/kg, po qd for 14 days relative to control; type: functional
# In short: (§5)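 Female athymic nude (NCr) mice, 5–8 weeks old, bearing subcutaneous MCF-7 tumors staged at 100–200 mg. Compound given orally qd for 14 days at 50 or 100 mg/kg as a solution/fine suspension in water with a 1:1 molar ratio of 1 N HCl. Caliper tumor mass = length × width²/2, measured twice weekly; body mass recorded daily.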
# [15] = AUC (0 to infinity) in athymic nude mouse at 10 mg/kg, po; type: ADME, organism-based; design: dose 10 mg/kg, route oral, time infinity; conditions: plasma; in short: as §2
# [16] = Tmax in Beagle dog at 3 mg/kg, po; type: ADME, organism-based, Canis lupus familiaris; design: dose 3 mg/kg, route oral; conditions: in vivo
# Casein kinase II = Casein kinase II (Homo sapiens, UniProt P19784+P67870+P68400); test: Inhibition of CK2 (unknown origin); type: protein-complex assay
# Sequence of Casein kinase II (P67870 whole entry): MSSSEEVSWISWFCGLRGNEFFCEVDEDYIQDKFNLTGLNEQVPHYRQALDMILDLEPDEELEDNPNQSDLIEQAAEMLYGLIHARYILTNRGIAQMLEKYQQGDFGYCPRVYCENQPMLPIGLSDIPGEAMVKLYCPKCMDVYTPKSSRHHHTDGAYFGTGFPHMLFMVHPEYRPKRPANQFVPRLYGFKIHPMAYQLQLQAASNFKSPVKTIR
# Sequence of Casein kinase II (P68400 whole entry): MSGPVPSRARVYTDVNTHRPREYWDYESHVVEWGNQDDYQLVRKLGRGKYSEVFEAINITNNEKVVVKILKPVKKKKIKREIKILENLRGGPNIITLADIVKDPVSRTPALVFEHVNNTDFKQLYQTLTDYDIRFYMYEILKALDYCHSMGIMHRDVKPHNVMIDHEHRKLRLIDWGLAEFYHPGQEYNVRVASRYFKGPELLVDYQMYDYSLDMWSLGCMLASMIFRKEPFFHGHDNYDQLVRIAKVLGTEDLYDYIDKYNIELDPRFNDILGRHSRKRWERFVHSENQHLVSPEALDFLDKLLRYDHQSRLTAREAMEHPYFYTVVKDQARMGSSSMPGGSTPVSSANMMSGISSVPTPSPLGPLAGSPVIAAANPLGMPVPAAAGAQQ
# Sequence of Casein kinase II (P19784 whole entry): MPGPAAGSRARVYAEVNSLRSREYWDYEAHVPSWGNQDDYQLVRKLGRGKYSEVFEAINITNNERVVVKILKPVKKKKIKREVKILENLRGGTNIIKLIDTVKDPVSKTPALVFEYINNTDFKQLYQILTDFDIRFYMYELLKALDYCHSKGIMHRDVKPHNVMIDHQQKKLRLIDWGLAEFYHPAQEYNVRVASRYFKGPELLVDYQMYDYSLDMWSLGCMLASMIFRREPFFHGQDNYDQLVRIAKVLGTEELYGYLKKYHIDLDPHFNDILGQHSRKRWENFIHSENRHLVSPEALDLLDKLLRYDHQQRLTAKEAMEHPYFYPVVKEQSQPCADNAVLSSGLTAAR
# Mus musculus [17] = test: In vivo inhibition of mTORC2-mediated phosphorylation of AKT at […] in human PC3 cells xenografted into athymic nude mouse at 100 mg/kg, po after 16 hrs by Western blotting analysis relative to control; type: functional; conditions: PC-3, 16 h; in short: as §3
# [18] = biological target: RAF proto-oncogene serine/threonine-protein kinase (Homo sapiens, UniProt P04049); test: Inhibition of cRAF (unknown origin)
# Sequence of RAF proto-oncogene serine/threonine-protein kinase (P04049 whole entry): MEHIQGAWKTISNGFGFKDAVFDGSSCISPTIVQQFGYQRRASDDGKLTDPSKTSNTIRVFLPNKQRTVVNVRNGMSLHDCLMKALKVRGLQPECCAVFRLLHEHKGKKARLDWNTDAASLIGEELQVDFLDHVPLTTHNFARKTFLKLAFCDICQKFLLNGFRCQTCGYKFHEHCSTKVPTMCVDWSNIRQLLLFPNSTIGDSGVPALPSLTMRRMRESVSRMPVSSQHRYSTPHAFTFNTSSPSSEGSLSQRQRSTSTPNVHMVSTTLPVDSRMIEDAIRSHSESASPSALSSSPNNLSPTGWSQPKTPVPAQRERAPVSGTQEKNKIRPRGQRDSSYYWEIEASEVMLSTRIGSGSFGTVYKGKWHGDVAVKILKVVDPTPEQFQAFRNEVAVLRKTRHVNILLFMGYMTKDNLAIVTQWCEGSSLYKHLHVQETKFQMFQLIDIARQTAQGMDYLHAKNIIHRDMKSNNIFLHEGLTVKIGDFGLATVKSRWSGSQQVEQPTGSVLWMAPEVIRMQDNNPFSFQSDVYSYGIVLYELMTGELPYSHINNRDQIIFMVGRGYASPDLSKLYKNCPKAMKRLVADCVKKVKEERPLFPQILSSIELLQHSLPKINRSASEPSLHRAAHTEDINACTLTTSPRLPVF
# [19] = Tmax in CD rat at 3 mg/kg, po; type: ADME, organism-based; design: dose 3 mg/kg, route oral; conditions: in vivo
# [20] = Clearance in cynomolgus monkey at 3 mg/kg, iv; type: ADME, organism-based, Macaca fascicularis; design: dose 3 mg/kg, route intravenous; conditions: in vivo; in short: as §2
# Cytochrome P450 2C9 = Cytochrome P450 2C9 (Homo sapiens, UniProt P11712); test: Inhibition of CYP2C9 (unknown origin); type: ADME
# Sequence of Cytochrome P450 2C9 (P11712 whole entry): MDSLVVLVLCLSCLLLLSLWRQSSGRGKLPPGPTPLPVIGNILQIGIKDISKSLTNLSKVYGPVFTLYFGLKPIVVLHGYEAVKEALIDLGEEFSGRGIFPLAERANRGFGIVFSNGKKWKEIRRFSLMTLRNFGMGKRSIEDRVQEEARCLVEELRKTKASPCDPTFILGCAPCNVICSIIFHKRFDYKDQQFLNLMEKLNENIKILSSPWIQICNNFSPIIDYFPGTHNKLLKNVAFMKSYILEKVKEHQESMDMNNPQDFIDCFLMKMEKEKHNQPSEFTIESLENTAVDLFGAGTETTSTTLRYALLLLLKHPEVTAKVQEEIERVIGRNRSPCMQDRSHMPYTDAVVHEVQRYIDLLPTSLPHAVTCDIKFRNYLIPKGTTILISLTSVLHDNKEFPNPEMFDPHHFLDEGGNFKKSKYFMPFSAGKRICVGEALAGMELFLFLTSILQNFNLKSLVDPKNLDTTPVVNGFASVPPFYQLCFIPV
# Mus musculus [21] = test: In vivo inhibition of mTORC1-mediated phosphorylation of p70S6K at […] in human PC3 cells xenografted into athymic nude mouse at 100 mg/kg, po after 1 hr by Western blotting analysis relative to control; type: functional; conditions: PC-3, 1 h; in short: as §1
# [22] = biological target: Phosphatidylinositol 3-kinase catalytic subunit type 3 (Homo sapiens, UniProt Q8NEB9); test: Inhibition of VPS34 (unknown origin)
# Sequence of Phosphatidylinositol 3-kinase catalytic subunit type 3 (Q8NEB9 whole entry): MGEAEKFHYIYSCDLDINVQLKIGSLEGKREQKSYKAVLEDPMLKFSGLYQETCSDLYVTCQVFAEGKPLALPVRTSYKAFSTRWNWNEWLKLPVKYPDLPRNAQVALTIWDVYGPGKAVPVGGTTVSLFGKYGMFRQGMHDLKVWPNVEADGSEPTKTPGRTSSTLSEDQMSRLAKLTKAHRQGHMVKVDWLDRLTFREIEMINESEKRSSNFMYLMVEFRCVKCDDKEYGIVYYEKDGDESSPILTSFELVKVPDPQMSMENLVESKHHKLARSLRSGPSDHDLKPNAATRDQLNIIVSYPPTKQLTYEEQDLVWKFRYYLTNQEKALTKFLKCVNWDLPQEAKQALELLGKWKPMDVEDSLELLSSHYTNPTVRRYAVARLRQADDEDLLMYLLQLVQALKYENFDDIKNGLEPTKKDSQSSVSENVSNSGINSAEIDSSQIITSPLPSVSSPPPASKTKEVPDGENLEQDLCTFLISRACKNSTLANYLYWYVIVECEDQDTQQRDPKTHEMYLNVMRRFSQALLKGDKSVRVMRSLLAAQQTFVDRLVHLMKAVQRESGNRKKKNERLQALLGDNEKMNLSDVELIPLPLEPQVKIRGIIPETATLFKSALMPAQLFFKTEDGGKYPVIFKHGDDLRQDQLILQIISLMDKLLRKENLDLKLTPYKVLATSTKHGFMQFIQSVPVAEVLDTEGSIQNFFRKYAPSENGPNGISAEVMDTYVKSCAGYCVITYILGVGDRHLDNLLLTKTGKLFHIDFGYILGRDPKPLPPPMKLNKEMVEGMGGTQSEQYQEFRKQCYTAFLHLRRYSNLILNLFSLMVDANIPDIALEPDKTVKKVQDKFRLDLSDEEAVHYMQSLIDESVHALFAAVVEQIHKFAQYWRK
# Mus musculus [23] = test: In vivo inhibition of mTORC1-mediated phosphorylation of 4EBP1 at ([…]) in human PC3 cells xenografted into athymic nude mouse at 100 mg/kg, po after 24 hrs by Western blotting analysis relative to control; type: functional; conditions: PC-3, 24 h; in short: as §1
# MCF7 [24] = test: Antitumor activity against human MCF7 cells xenografted in athymic nude mouse at 100 mg/kg, po qd for 14 days relative to control; type: functional; in short: as §5
# Plasma [25] = test: Plasma concentration in athymic mouse plasma xenografted with human MCF7 cells at 100 mg/kg, po after 24 hrs; type: ADME, organism-based; design: dose 100 mg/kg, route oral; conditions: in vivo, BLD = below limit of detection
# In short: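 MCF-7 cells (5 × 10^6, in 50% cold HBSS/50% growth-factor-reduced matrigel) were implanted subcutaneously in the hindflank of 5–8 week old female nude mice. At 40–150 mg tumour size, mice received a single oral dose of 100 mg/kg, and plasma was sampled at the listed times after dosing.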
# Plasma [26] = test: Plasma concentration in athymic mouse plasma xenografted with human PC3 cells at 100 mg/kg, po after 24 hrs; type: ADME, organism-based, PC-3; design: dose 100 mg/kg, route oral; conditions: in vivo, BLD = below limit of detection
structure (smiles),measurement,setting,value
Cc1c(C(=O)N2CCOc3ccc(-c4ccc(N)nc4)cc3C2)ccc(S(C)(=O)=O)c1F,concentration at 4 h,[1],21.3 µM
same,solubility kinetic,[2],232 µM
same,inhibition in vivo at 100 mg/kg,Mus musculus [3],81%
same,AUC(0-inf),[4],11 µM·h
same,inhibition in vivo at 100 mg/kg,Mus musculus [5],83%
same,inhibition in vivo at 100 mg/kg,Mus musculus [6],-12%
same,inhibition in vivo at 100 mg/kg,Mus musculus [7],-24%
same,inhibition in vivo at 100 mg/kg,Mus musculus [8],85%
same,AUC(0-inf),[9],0.952 µM·h
same,Cmax,[10],9.14 µM
same,concentration at 1 h,[11],36.1 µM
same,remaining at 0.5 h,[12],78%
same,inhibition in vivo at 100 mg/kg,Mus musculus [13],-19%
same,Activity,MCF7 [14],22%
same,AUC(0-inf),[15],2.51 µM·h
same,Tmax,[16],60 min
same,IC50,Casein kinase II,> 10 µM
same,inhibition in vivo at 100 mg/kg,Mus musculus [17],36%
same,IC50,[18],> 3.5 µM
same,Tmax,[19],30 min
same,clearance,[20],84.2 mL/min/kg
same,INH,Cytochrome P450 2C9,10.6 µM
same,inhibition in vivo at 100 mg/kg,Mus musculus [21],87%
same,IC50,[22],> 3.5 µM
same,inhibition in vivo at 100 mg/kg,Mus musculus [23],19%
same,Activity,MCF7 [24],40%
same,Cp,Plasma [25],BLD
same,Cp,Plasma [26],BLD
